Shown are actives, neighbours in structure and some others; about 2.2% of the full set was active somewhere.
NR2E3 ag-1: human photoreceptor-specific nuclear receptor agonism | Q9Y5X4 | inhibition of corepressor binding, % at 3.98 µM | CHO-S Gal4-NCOR/VP16-NR2E3 two-hybrid, luciferase | hit rate 0.35% among 360,000;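 active means inhibition above the mean of all tested compounds plus 3 SD, cut at about 70% in these data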;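 further: 0% = DMSO with NR2E3 transfected cells and 100% = cells lacking NR2E3 construct; higher means lower luciferase signal from less NR2E3 corepressor binding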
Target sequence (Q9Y5X4 whole entry, looked up, the tested form may be a part): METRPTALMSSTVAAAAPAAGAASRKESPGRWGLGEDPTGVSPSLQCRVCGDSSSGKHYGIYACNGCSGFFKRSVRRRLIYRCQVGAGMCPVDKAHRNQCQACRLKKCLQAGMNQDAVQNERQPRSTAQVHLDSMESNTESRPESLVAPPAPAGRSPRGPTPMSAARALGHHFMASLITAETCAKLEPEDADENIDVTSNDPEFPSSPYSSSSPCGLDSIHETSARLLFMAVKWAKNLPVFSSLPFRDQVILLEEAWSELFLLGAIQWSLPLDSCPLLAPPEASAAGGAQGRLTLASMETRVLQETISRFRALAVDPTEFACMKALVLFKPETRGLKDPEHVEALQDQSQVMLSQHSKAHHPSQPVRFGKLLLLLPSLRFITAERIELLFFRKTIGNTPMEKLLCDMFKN
GalR3 antag: human GalR3 antagonism. inhibition, % at 3 µM. hit rate 0.44% among 360,000. AID 651719. HEK293 GalR3-CNG cAMP membrane potential fluorescence; galR3 body fused to GalR1 C-terminus;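 active means inhibition above the screen-wide average plus 3 SD, cut at about 13% in these data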;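 further: forskolin and galanin both at EC90 stimulate the cells; cAMP rise reported by CNG channel membrane potential dye signal; 0% = forskolin plus galanin with DMSO and 100% = forskolin alone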
Target sequence (O60755 1-299 limits assumed): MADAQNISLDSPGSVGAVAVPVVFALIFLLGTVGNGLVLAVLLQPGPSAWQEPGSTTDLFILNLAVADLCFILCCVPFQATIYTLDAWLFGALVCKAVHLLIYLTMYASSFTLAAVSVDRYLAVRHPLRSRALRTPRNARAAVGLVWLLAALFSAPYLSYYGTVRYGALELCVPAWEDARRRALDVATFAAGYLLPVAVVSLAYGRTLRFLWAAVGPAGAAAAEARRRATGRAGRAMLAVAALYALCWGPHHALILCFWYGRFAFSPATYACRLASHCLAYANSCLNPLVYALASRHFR
V-ATPase pHluor: yeast V-ATPase proton transport regulation by pHLuorin | S. cerevisiae, pHLuorin cytosolic pH fluorescence | response, % at 10 µM | hit rate 0.37% among 350,000 | AID 504577; in the data active means response mostly above about 7.3%, no sharp cut-off; inactive means mostly below about 5.4%; further: actives read high
FXN GAA850 act: frataxin GAA850 promoter activation; HEK293 lucGAA850 FXN promoter luciferase reporter, 24 h; percent of 10 µM SAHA response; activation, % at 6 µM; hit rate 0.56% among 360,000;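 active means activation above the average of all compounds screened plus 3 SD, cutoff fixed separately per campaign, cut at about 7.5% in these data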;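 further: 0% = DMSO wells and 100% = 10 µM SAHA wells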
NR2E3 ag-2: NR2E3 (human) agonism; Q9Y5X4; AID 2300; inhibition of corepressor binding, % at 4.78 µM; GST-NR2E3/biotin-RetCOR TR-FRET, 1536-well; hit rate 0.12% among 320,000;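 active means percent inhibition above the cutoff of mean plus 3 SD of all tested compounds, set per screening campaign, cut at about 20% in these data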;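 further: 0% = DMSO wells and 100% = biotin wells as full block of FRET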
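Test system: GST-NR2E3 and biotin-RetCOR proteins | Quantity: 1.35 nM GST-tagged NR2E3 final | Medium: Tris pH 7.5 | Also added: 7 nM biotin-RetCOR | Dosing: Compound at 4.8 µM, single dose | Timing: 5 h at 4 °C | Detection: Time-resolved FRET | Read-out basis: Percent inhibition | Benchmarks: Biotin wells as high control, 0.6% DMSO wells as low control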
Env fusion inh: inhibitors of HIV Env-mediated cell fusion | inhibition, % at 12.3 µM | hit rate 1.1% among 360,000 | HeLa-JRFL Env/CEM21 cell fusion, luciferase;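 active means mean replicate inhibition score of at least 50 and every replicate individually at or above 50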;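 further: 0% = plate neutral controls and 100% = maraviroc near 300 nM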
Starred values were filed as active, the others as inactive; i = inactive; · = not tested or not shown; [ ] = remark or other dose.

SMILES	NR2E3 ag-1	GalR3 antag	V-ATPase pHluor	FXN GAA850 act	NR2E3 ag-2	Env fusion inh
CC(/C=N/NC(=O)C(O)c1ccccc1)=C\c1ccccc1 (stereo not drawn)	-61	3	4	7.8*	-1	-17
NS(=O)(=O)c1ccc(CCNC(=O)CCNC(=O)c2ccco2)cc1	8	-5	-4	-1	7	-3
C[C@@H]1CCCCO[C@H](CN(C)C(=O)C2CCCCC2)[C@@H](C)CN([C@@H](C)CO)C(=O)c2cc(NC(=O)Nc3ccc(F)cc3)ccc2O1	·	·	·	·	·	57*[16.7 µM]
C[C@H]1CN([C@@H](C)CO)C(=O)Cc2cc(N(C)C)ccc2O[C@H]1CN(C)Cc1ccc(Cl)c(Cl)c1	·	·	·	·	·	58*[16.7 µM]
CCC(=O)N(C)C[C@H]1Oc2cc(/C=C/c3ccccc3)ccc2S(=O)(=O)N([C@@H](C)CO)C[C@H]1C	·	·	·	·	·	59*[16.7 µM]
CCCCN(C(=O)c1cc(S(=O)(=O)N2CCOCC2)ccc1Cl)c1c(N)n(CC(C)C)c(=O)[nH]c1=O	-22	-1	2	-2	4	59*
COc1ccc(OCC(O)CNC(C)c2ccccc2)cc1 (stereo not drawn)	-10	-4	-1	0	-2	3
Oc1cccc2ccc(/C=C/c3ccccc3Br)nc12	-131	-8	4	0	3	-36
COc1ccc(/C=N/Nc2nonc2N)c(OC)c1	-5	0	-3	0	3	65*
N#C/C(=C\c1ccc(N2CCCCC2)o1)C(N)=O	-19	0	2	1	-11	57*
CC=Cc1ccc2n(c1=O)C[C@H]1[C@H](CO)[C@@H](C(=O)NCCc3cn(C)cn3)N(C(=O)C3CCC3)[C@@H]21 (mixture of isomers)	·	·	·	·	·	1[16.7 µM]
Cc1cc(CNC(=O)Cc2ccccc2)c2ccccc2n1	-39	1	-2	3	-6	0
Cc1ccc(NC(=O)Cn2cc(C=O)c3ccccc32)cc1	-27	-11	2	-2	-5	22
CN(C)CCCNC(=O)C[C@@H]1CC[C@@H](NC(=O)Cc2cccnc2)[C@H](CO)O1	·	·	·	·	·	-9[16.7 µM]
Cc1ccc(/C=C/C(=O)c2ccc([N+](=O)[O-])o2)cc1	·	0	·	·	14	-432
Cn1ncc(Cl)c1C(=O)N1CCN(c2ccccc2)CC1	-8	-4	0	0	4	-3
c1cnc2ccc(C(c3nnnn3C3CCCCC3)N3CCN(C4CCCCC4)CC3)cc2c1 (stereo not drawn)	-3	-4	5	-1	-2	-33
CC(=O)Nc1cc2nn(-c3ccccc3)nc2cc1Cl	-116	-1	-5	5	-4	-143
Cc1ccc(CSCCNC(=O)CN(c2cccc([N+](=O)[O-])c2)S(C)(=O)=O)cc1	-3	-6	-1	2	14	55*
O=C(C[C@H]1CC[C@H](NC(=O)c2ccccc2)[C@H](CO)O1)NCCc1ccncc1	·	·	·	·	·	-3[16.7 µM]
O=C1[C@H]2[C@@H](c3ccc(Cl)cc3)N3C(=O)N(c4cccc(Br)c4)C(=O)[C@@]3(Cc3ccc(Cl)cc3)[C@H]2C(=O)N1C1CCCCC1	-7	1	-1	7	4	82*
CCCN(C)C[C@@H]1Oc2ncc(C#CCN(C)C)cc2C(=O)N([C@H](C)CO)C[C@@H]1C	·	·	·	·	·	-3[16.7 µM]
Cc1sc(NC(=O)c2ccco2)c(CN2CCN(c3ccccc3)CC2)c1C	-11	-5	0	0	-1	63*
CC(C)CC#Cc1cnc2c(c1)C(=O)N([C@H](C)CO)C[C@@H](C)[C@H](CN(C)C(=O)c1ccc3c(c1)OCO3)O2	·	·	·	·	·	21[16.7 µM]
O=[N+]([O-])c1ccc(CN2CCCCCC2)cc1	-6	-10	-1	0	-1	-2
SMILES	NR2E3 ag-1	GalR3 antag	V-ATPase pHluor	FXN GAA850 act	NR2E3 ag-2	Env fusion inh
CC(O)CNc1nc2ccccc2n1-c1ncnc2sc3c(c12)CCC3 (stereo not drawn)	1	-6	2	-1	2	60*
Cn1nc(C(=O)NCc2ccc(F)cc2)c2ccccc2c1=O	8	-2	-7	-2	-2	-19
CCOc1cc(/C=N/Nc2nc(C)cc(=O)[nH]2)ccc1O	-26	-4	-3	1	-4	-7
Cc1ccc(C)c(OCC(=O)Nc2c[nH]c(=O)[nH]c2=O)c1	-9	-3	3	2	-2	57*
C[C@H]1CN([C@@H](C)CO)C(=O)c2cc(C#CC3(O)CCCC3)cnc2O[C@@H]1CN(C)Cc1ccccc1	·	·	·	·	·	11[16.7 µM]
CCOC(=O)c1c(CSCc2ccccc2)oc2ccc(O)c(CN(C)C)c12	9	-25	0	1	2	58*
Cc1cc(C)n(-c2ccc3cccc(NS(C)(=O)=O)c3n2)n1	13	-4	-3	1	7	60*
C[C@@H]1CN([C@H](C)CO)C(=O)c2cccc(NS(=O)(=O)c3cccs3)c2O[C@@H]1CN(C)Cc1ccc(C(F)(F)F)cc1	·	·	·	·	·	84*[16.7 µM]
COc1cccc(S(=O)(=O)N[C@H]2CC[C@H](CC(=O)NCc3ccncc3)O[C@@H]2CO)c1	·	·	·	·	·	66*[16.7 µM]
CCC(=O)Nc1ccc2c(c1)OC[C@H](C)N(C(=O)CN(C)C)C[C@H](C)[C@@H](OC)CN(C)C2=O	·	·	·	·	·	8[16.7 µM]
NC(=O)CC(NC(=O)Cc1ccc(Br)cc1)c1ccc(N2CCC(Br)CC2)c([N+](=O)[O-])c1 (stereo not drawn)	-8	-11	1	1	-2	63*
O=S(=O)(N(Cc1ccccc1)[C@@H](CO)Cc1ccccc1)N(Cc1ccccc1)[C@@H](CO)Cc1ccccc1	-1	-5	-1	1	·	71*
C/C=C/c1ccc2c(c1)O[C@H](CN(C)C(=O)NC1CCCCC1)[C@@H](C)CN([C@H](C)CO)S2(=O)=O	·	·	·	·	·	-28[16.7 µM]
Cc1noc(C)c1S(=O)(=O)Nc1ccc2c(c1)C(=O)N([C@H](C)CO)C[C@H](C)[C@@H](CN(C)C(=O)Nc1ccccc1)OCCCC[C@@H](C)O2	·	·	·	·	·	-38[16.7 µM]
Cc1noc(C)c1NC(=O)Nc1ccc2c(c1)C(=O)N([C@@H](C)CO)C[C@@H](C)[C@@H](CN(C)Cc1ccc(C(F)(F)F)cc1)OCCCC[C@H](C)O2	·	·	·	·	·	-12[16.7 µM]
COc1ccc(C#Cc2ccc3c(c2)O[C@@H](CN(C)C(C)=O)[C@@H](C)CN([C@H](C)CO)S3(=O)=O)cc1	·	·	·	·	·	15[16.7 µM]
COCC(=O)N(C)C[C@H]1Oc2cc(-c3ccc(C#N)cc3)ccc2S(=O)(=O)N([C@@H](C)CO)C[C@@H]1C	·	·	·	·	·	-4[16.7 µM]
NNC(=O)c1snnc1-c1ccccc1	14	1	6	-1	0	-8
Cc1nc2ccccc2n1Cc1ccccc1	11	-11	-2	1	2	-2
